In article PMC2888972 (Molecular cancer therapeutics, 2009):
Where two headings read alike, the source gives them in different places. Values belong to the compound of their own block, whether it stands above or below them.

How the values were obtained:
[1] = test system: HK-2 normal; assay: Growth inhibition assay; format: cell-based, human; conditions: 48 h; for efficacy (maximum growth inhibition observed): 1 to 12.5 µmol/L; for EC50: read-out: potency (EC50, concentration needed to induce half maximal efficacy)
Method in brief: (§1)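 Stock is 0.01 mol/L in DMSO, kept at −20°C under subdued light. Cells get 1–12.5 µmol/L or equal-volume DMSO, in triplicate, for 48 h. Growth index is mean treated OD over mean control OD, plotted against concentration. Maximal inhibition comes by nonlinear regression from plots of 2–3 independent experiments.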

[2] = test system: Caki-1 cancer; assay: Growth inhibition assay; format: cell-based, human; conditions: for efficacy (maximum growth inhibition observed): 1 to 12.5 µmol/L; for EC50: read-out: potency (EC50, concentration needed to induce half maximal efficacy)
Method in brief: as §1

[3] = test system: 786-O cancer; assay: Growth inhibition assay; format: cell-based, human; conditions: for efficacy (maximum growth inhibition observed): 48 h, 1 to 12.5 µmol/L; for EC50: read-out: potency (EC50, concentration needed to induce half maximal efficacy), 48 h
Method in brief: as §1

[4] = test system: normal HK-2 cell lines; assay: Cell cycle analysis; format: cell-based, human; conditions: 10 µmol/L, 24 h
[5] = test system: Caki-1 cancer; assay: Cell cycle analysis; format: cell-based, human; conditions: 10 µmol/L, 24 h
[6] = test system: NF-κB transcriptional activity; assay: NF-κB luciferase reporter assay in Caki-1; format: cell-based, human
[7] = test system: Cyclin D1; assay: Western blot, Cyclin D1; format: cell-based, human; conditions: SHetA2 treatment
Method in brief: (§2)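 Lysis is in CytoBuster with protease inhibitor cocktail. 100 µg protein is resolved by SDS-PAGE and blotted to nitrocellulose. Blots are probed with mouse monoclonals (Cyclin D1, PARP-1, Caspase 3), then HRP secondary with luminol detection. Stripped blots are reprobed for β-actin or GAPDH as loading control. Solvent-only DMSO cultures serve as control.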

[8] = test system: livers of SHetA2-treated mice; conditions: previous xenograft model; cited from earlier work
[9] = test system: Caki-1 renal cancer xenografts; assay: Caki-1 renal cancer xenograft; conditions: for tumor-related deaths: 4 in untreated control group
[10] = test system: RTC 91696 normal cultures; assay: Apoptosis assay; format: cell-based, human; conditions: maximum 72-hour treatment time and 12.5-µmol/L concentration
Method in brief: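 Floating cells from the medium are pooled with trypsinised adherent cells, pelleted, and stained with Annexin-V-FITC and PI (Vybrant kit #3). Flow cytometry uses 488 nm excitation and 530/575 nm emission. Cultures are at passage 3, in MEMα with EGF 10 ng/mL, hydrocortisone 5 µg/mL, insulin/transferrin/selenous acid 6.35 µg/mL each, 10% FBS and pen/strep. The apoptotic-quadrant percentage comes from four replicate experiments.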

[11] = test system: TA1537; assay: Bacterial mutation
[12] = test system: A498 cancer cell line xenograft; assay: A498 xenograft model; format: in vivo; conditions: 20, 40, or 60 mg/kg/day; data not shown
[13] = test system: TA1535; assay: Bacterial mutation
[14] = test system: RTC91696 normal; assay: Growth inhibition assay; format: cell-based, human; conditions: 48 h; for EC50: read-out: potency (EC50, concentration needed to induce half maximal efficacy); for efficacy (maximum growth inhibition observed): 1 to 12.5 µmol/L
[15] = test system: E-Cadherin mRNA; assay: Real-time rtPCR of E-Cadherin in Caki-1 cultures; format: cell-based, human
Method in brief: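 RNA comes from frozen cell pellets (RNeasy). TaqMan real-time PCR for E-Cadherin and 18S is run in triplicate reactions. Expression is normalised to 18S by ΔΔCt and set relative to solvent-only control cultures at each dose or time point. Three independent experiments.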

[16] = test system: TA100; assay: Bacterial mutation
[17] = test system: TA98; assay: Bacterial mutation
[18] = test system: PARP-1 and Caspase 3; assay: Western blot, PARP-1 and Caspase 3 cleavage; format: cell-based, human; conditions: Caki-1 cultures, 10 µmol/L
Method in brief: as §2

[19] = animal models; cited from earlier work
[20] = test system: mouse embryos; conditions: animal models; cited from earlier work
[21] = test system: WP2 uvrA; assay: Bacterial mutation
[22] = test system: Caki-1 cancer cell line; assay: Apoptosis assay; format: cell-based, human; conditions: 10 µmol/L SHetA2, Annexin-V-FITC/PI
[23] = test system: five bacterial strains; assay: Bacterial mutation
[24] = 1.58 µg/plate (0.004 µmol/L), +S9
[25] = 1.58 µg/plate (0.004 µmol/L), −S9
[26] = 5.0 µg/plate (0.012 µmol/L), +S9
[27] = 15.8 µg/plate (0.039 µmol/L), +S9
[28] = 50 µg/plate (0.125 µmol/L), +S9
[29] = 50 µg/plate (0.125 µmol/L), −S9
[30] = 158 µg/plate (0.393 µmol/L), +S9
[31] = 158 µg/plate (0.393 µmol/L), −S9
[32] = 500 µg/plate (1.245 µmol/L), +S9
[33] = 500 µg/plate (1.245 µmol/L), −S9
[34] = 1581 µg/plate (3.937 µmol/L), +S9
[35] = 1581 µg/plate (3.937 µmol/L), −S9
[36] = 5000 µg/plate (12.452 µmol/L), +S9
[37] = 5000 µg/plate (12.452 µmol/L), −S9
[38] = RTC91696 normal, single experiments

EC50 ([2]; Caki-1 cancer, 48 h): 7.22 ± 0.25 µM | EC50 [3]: 5.14 ± 0.7 µM
Structure (SMILES): COC(=O)c1cccc(NC(=S)Nc2ccc3c(c2)C(C)(C)CC(C)(C)S3)c1 [SHetD5]
efficacy (maximum growth inhibition observed) ([1]; HK-2 normal): 47.97% ± 1.00% | EC50 ([1]; HK-2 normal): 4.96 ± 0.25 µM | efficacy (maximum growth inhibition observed) ([2]; Caki-1 cancer, 48 h): 34.10% ± 1.20% | efficacy (maximum growth inhibition observed) [3]: 41.80% ± 16.91%

Structure (SMILES): CC1(C)CC(C)(C)c2cc(NC(=S)Nc3ccc([N+](=O)[O-])cc3)ccc2S1 [SHetA2]
percentages of cells in the G0-G1 phase of the cell cycle [4]: increased the percentages of cells in the G0-G1 phase | percentages of cells in the G0-G1 phase of the cell cycle [5]: increased the percentages of cells in the G0-G1 phase | time to inhibition of NF-κB activity ([6]; 10 µmol/L SHetA2): ≤ 30 min | tumor necrosis factor α induced NF-κB transcriptional activity ([6]; 10 µmol/L SHetA2, 20 ng/mL TNFα, 4 or 8 h): significantly inhibited | time to decreased expression of Cyclin D1 [7]: ≤ 1 h | liver damage (necrosis, fatty changes, inflammation in portal tracts) [8]: no liver damage | tumor-related deaths ([9]; 20 mg/kg/day oral): 3 | tumor-related deaths ([9]; 40 mg/kg/day oral): 6 | maximal growth inhibition of xenograft tumors ([9]; 60 mg/kg/day oral for 30 days, day 34 (23rd day of treatment)): 36% | tumor-related deaths ([9]; 60 mg/kg/day oral): 6 | body weight of the animals compared with the control group ([9]; 20, 40, 60 mg/kg/day oral for 30 days): None of the treatment concentrations altered the body weight | reduction of xenograft tumor sizes ([9]; 20 and 40 mg/kg/day oral for 30 days): not statistically significant | induction of apoptosis in normal cells [10]: did not induce apoptosis | number of revertant colonies, Mean [11, 24]: 23 | number of revertant colonies, Mean [11, 25]: 9 | number of revertant colonies, Mean [11, 26]: 21 | number of revertant colonies, Mean [11, 27]: 21 | sensitivity of A498 xenograft [12]: did not exhibit significant sensitivity | number of revertant colonies, Mean [13, 28]: 15 | number of revertant colonies, Mean [13, 29]: 19 | number of revertant colonies, Mean [13, 30]: 20 | number of revertant colonies, Mean [13, 31]: 26 | number of revertant colonies, Mean [13, 32]: 22 | number of revertant colonies, Mean [13, 33]: 18 | number of revertant colonies, Mean [13, 34]: 19 | number of revertant colonies, Mean [13, 35]: 21 | number of revertant colonies, Mean [13, 36]: 22 | number of revertant colonies, Mean [13, 37]: 16 | EC50 ([14]; Homo sapiens): 4.57 ± 0.49 µM | efficacy (maximum growth inhibition observed) [14, 38]: 36.84% ± 6.80% | time to upregulation of E-Cadherin mRNA [15]: ≤ 1 h | induction of E-Cadherin steady-state mRNA ([15]; 4 hours of treatment): 20 fold | induction of E-Cadherin steady-state mRNA ([15]; 24 hours of treatment): 60 fold | efficacy (maximum growth inhibition observed) ([1]; HK-2 normal): 51.02% ± 7.07% | EC50 ([1]; Homo sapiens): 4.5 ± 0.28 µM | efficacy (maximum growth inhibition observed) ([2]; Caki-1 cancer, 48 h): 84.40% ± 3.86% | EC50 ([2]; Homo sapiens, CAKI-1, 48 h): 4.93 ± 0.22 µM | number of revertant colonies, Mean [16, 24]: 136 | number of revertant colonies, Mean [16, 25]: 136 | number of revertant colonies, Mean [16, 26]: 124 | number of revertant colonies, Mean [16, 27]: 171 | number of revertant colonies, Mean [17, 24]: 48 | number of revertant colonies, Mean [17, 25]: 16 | number of revertant colonies, Mean [17, 26]: 45 | number of revertant colonies, Mean [17, 27]: 52 | number of revertant colonies, Mean [17, 28]: 49 | number of revertant colonies, Mean [17, 30]: 12 | efficacy (maximum growth inhibition observed) [3]: 72.00% ± 5.06% | time to cleavage of PARP-1 and Caspase 3 [18]: ≤ 16 h | skin irritancy [19]: did not induce skin irritancy or teratogenicity | teratogenicity [20]: did not induce skin irritancy or teratogenicity | number of revertant colonies, Mean [21, 28]: 27 | number of revertant colonies, Mean [21, 29]: 17 | number of revertant colonies, Mean [21, 30]: 18 | number of revertant colonies, Mean [21, 31]: 14 | number of revertant colonies, Mean [21, 32]: 22 | number of revertant colonies, Mean [21, 33]: 18 | number of revertant colonies, Mean [21, 34]: 17 | number of revertant colonies, Mean [21, 35]: 10 | number of revertant colonies, Mean [21, 36]: 13 | number of revertant colonies, Mean [21, 37]: 12 | percentage of cells in the quadrant corresponding to apoptosis [22]: increased the percentage of Caki-1 cancer cells | mutagenicity of metabolites (number of revertant colonies) ([23]; preincubation with S9 microsomal fractions): no effect on the number of revertant colonies | mutagenicity (increase in revertant colony counts) ([23]; without S9): neither SHetA2 nor SHetA3 induced substantial increases in the revertant colony counts

Structure (SMILES): Nc1ccc2cc3ccccc3cc2c1 [2AA, reference compound]
number of revertant colonies, Mean ([13]; positive control 5 µg/plate, +S9): 324 | number of revertant colonies, Mean ([21]; positive control 0.5 µg/plate, −S9): 594 | number of revertant colonies, Mean ([21]; positive control 15 µg/plate, +S9): 145

Structure (SMILES): CC1(C)CC(C)(C)c2cc(NC(=O)Nc3ccc([N+](=O)[O-])cc3)ccc2S1 [SHetC2]
efficacy (maximum growth inhibition observed) [14, 38]: 52.31% ± 7.38% | EC50 [14, 38]: 7.67 ± 0.49 µM | efficacy (maximum growth inhibition observed) ([1]; HK-2 normal): 52.67% ± 1.84% | EC50 ([1]; HK-2 normal): 4.47 ± 0.49 µM | efficacy (maximum growth inhibition observed) ([2]; Caki-1 cancer, 48 h): 85.71% ± 4.53% | EC50 ([2]; Caki-1 cancer, 48 h): 4.91 ± 0.29 µM | efficacy (maximum growth inhibition observed) [3]: 78.53% ± 6.11% | EC50 [3]: 7.48 ± 0.34 µM

Structure (SMILES): O=[N+]([O-])c1ccc2c(c1)Cc1ccccc1-2 [2NF, reference compound]
number of revertant colonies, Mean ([17]; positive control 1 µg/plate, −S9): 108
